We go through 7 compounds from publication PMC3445775 (Hepatology (Baltimore, Md.), 2012).

One assay has as its target T1, human FATP5 (Homo sapiens, UniProt Q9Y2P5).
T1 sequence (Q9Y2P5 1-690): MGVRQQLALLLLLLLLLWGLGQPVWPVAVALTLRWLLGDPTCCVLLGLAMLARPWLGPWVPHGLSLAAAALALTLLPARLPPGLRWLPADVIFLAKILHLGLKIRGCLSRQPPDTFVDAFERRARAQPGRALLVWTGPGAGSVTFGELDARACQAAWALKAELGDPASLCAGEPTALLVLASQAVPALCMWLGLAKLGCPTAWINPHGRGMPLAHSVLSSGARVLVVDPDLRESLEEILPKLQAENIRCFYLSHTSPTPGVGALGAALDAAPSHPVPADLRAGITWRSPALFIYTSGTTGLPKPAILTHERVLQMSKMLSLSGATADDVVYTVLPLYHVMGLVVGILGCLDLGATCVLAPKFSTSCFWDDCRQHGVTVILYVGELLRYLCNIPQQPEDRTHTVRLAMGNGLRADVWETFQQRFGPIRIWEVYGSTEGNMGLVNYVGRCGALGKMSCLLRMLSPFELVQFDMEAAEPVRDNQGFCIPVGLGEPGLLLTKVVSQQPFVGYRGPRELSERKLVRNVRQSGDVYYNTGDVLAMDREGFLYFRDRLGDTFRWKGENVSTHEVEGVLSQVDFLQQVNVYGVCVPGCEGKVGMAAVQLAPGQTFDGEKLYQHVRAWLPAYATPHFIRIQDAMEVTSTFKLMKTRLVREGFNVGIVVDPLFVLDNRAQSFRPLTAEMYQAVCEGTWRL
Type of assay: cell-based. The note with it: for inhibition of FATP5-mediated LCFA uptake: result in words. The essentials: (§1)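 HEK-293 cells stably expressing human FATP4, FATP2 or FATP5 were maintained in DMEM/10% FBS with 1 mg/ml G418. Cells were plated at 30,000–50,000/well overnight to 50–70% confluency. They were preincubated 30 min (5% CO2) with test compound, diluted from DMSO stock into HBSS with 20 mM HEPES, 4.5 g/L glucose and 0.1% fatty-acid-free BSA. Compound in quencher mix containing 2 μM C1-BODIPY-C12 was then added. Fluorescence (ex 488/em 515 nm, bottom read) was recorded every 2 min for 2 h, and uptake velocities were derived by linear regression.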

A further assay addresses human FATP2 (Homo sapiens, UniProt O14975). The assay is classed as cell-based. The note with it: for inhibition of FATP2-mediated LCFA uptake: result in words. The procedure, abridged: as §1
A further assay deals with FATP5 and FATP2. Briefly: Inhibition reversibility assay. The assay is classed as cell-based, human. The note with it: 30 min treatment followed by brief washes with PBS.

Take `C[C@H](CCC(=O)O)[C@H]1CC[C@H]2[C@@H]3[C@H](O)[C@@H](O)[C@@H]4C[C@H](O)CC[C@]4(C)[C@H]3CC[C@]12C` [alpha-muricholic acid]: the “inhibition of FATP5-mediated LCFA uptake” value on human FATP5 is “no effect on LCFA uptake”.
For `C[C@H](CCC(=O)NCCS(=O)(=O)O)[C@H]1CC[C@H]2[C@@H]3CC[C@@H]4C[C@H](O)CC[C@]4(C)[C@H]3C[C@H](O)[C@]12C` [TDCA, taurodeoxycholic acid], the “inhibition of FATP5-mediated LCFA uptake” value on human FATP5 is reported as “inhibited neither FATP2 nor FATP5”. Besides, the “inhibition of FATP2-mediated LCFA uptake” value at human FATP2 was “inhibited neither FATP2 nor FATP5”.
Regarding `COc1cc(/C=C2/SC(=S)N(c3cccc(Cl)c3)C2=O)cc(Br)c1O` [CB-2, (5E)-5-[(3-bromo-4-hydroxy-5-methoxyphenyl)methylene]-3-(3-chlorophenyl)-2-thioxothiazolidin-4-one, reference compound], the “Reversible Inhibition” value with FATP5 and FATP2 is on record as “Yes”. In addition, the IC50 against human FATP2 was 8 µM.
For `C[C@H](CCC(=O)O)[C@H]1CC[C@H]2[C@@H]3[C@H](O)C[C@@H]4C[C@H](O)CC[C@]4(C)[C@H]3C[C@H](O)[C@]12C` [CA, cholic acid], on human FATP5, the IC50 turned out to be 31 µM and the “inhibition of FATP5-mediated LCFA uptake” value is listed as “specifically inhibited FATP5-mediated LCFA uptake”. Also, in the assay on FATP5 and FATP2, the “Reversible Inhibition” value is “complete reversibility and Yes”.
Take `Oc1c(C2=NCCNC(C(F)(F)F)=C2)ccc2ccccc12` [CB-6, 2-[7-(trifluoromethyl)-2,3-dihydro-1H-1,4-diazepin-5-yl]naphthalen-1-ol, reference compound]: the IC50 against human FATP5 came out at 38 µM; against human FATP2, 12 µM. Further, in the assay on FATP5 and FATP2, the “Reversible Inhibition” value is “irreversible and No”.
Consider `CC(CCC[C@@H](C)[C@H]1CC[C@H]2[C@@H]3[C@H](O)C[C@@H]4C[C@H](O)CC[C@]4(C)[C@H]3C[C@H](O)[C@]12C)C(=O)O` (stereo partly drawn) [THCA, 3a,7a,12a-Trihydroxy-5β-cholestanoic acid], for which the “inhibition of FATP5-mediated LCFA uptake” value at human FATP5 is reported as “weak inhibition”. For the same compound, at human FATP2, the “inhibition of FATP2-mediated LCFA uptake” value was “no inhibition”.
With `C[C@H](CCC(=O)O)[C@H]1CC[C@H]2[C@@H]3[C@H](O)C[C@@H]4C[C@H](O)CC[C@]4(C)[C@H]3CC[C@]12C` [CDCA, chenodeoxycholic acid], at human FATP5, the midpoint of inhibition, the IC50, lay at 10 µM and the “inhibition of FATP5-mediated LCFA uptake” value is recorded as “specifically inhibited FATP5-mediated LCFA uptake”. Moreover, in the assay on FATP5 and FATP2, the “Reversible Inhibition” value is “complete reversibility and Yes”.
